Screening data deposited in PubChem by PCMD.
Yeast eIF2B: eIF2B (yeast) activity modulation | S. cerevisiae eIF2B-epsilon R284H, GCN4-lacZ luminescence | inhibition, % at 25 µM (by protocol) | 27,000 tested, 0.91% active | AID 688;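 active = mutant luminescence inhibited past about 50% while wild type luminescence and mutant growth stay under set limits, limit read from the data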
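Material – yeast eIF2B-epsilon R284H mutant carrying GCN4–beta-galactosidase fusion · Medium – YPD yeast growth medium · Compound – one concentration, 25 µM, 0.25% DMSO · Times – 16 h at 30 °C exposure · Signal – Beta-Glo luminescence plus absorbance at 595 nm · Read-out – % inhibition of reporter signal and growth versus controls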
Yeast tox: Inhibits yeast growth, turbidity readout; S. cerevisiae wild-type growth, A595 turbidity, 16 h; growth inhibition, % at 25 µM (by protocol); AID 685; 30,000 tested, 0.3% active;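 active = mutant and wild-type yeast strains alike exhibit over 30% growth inhibition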;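 also: 0% = untreated cell controls and 100% = YPD media blanks without cells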
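Test system: Wild-type and eIF2Bepsilon-R284H mutant S. cerevisiae, screened separately | Dosing: Single 25 µM compound dose in 0.2% DMSO | Schedule: 16 h compound exposure during growth at 30 °C | Detection: A595 turbidity | Evaluation: Growth inhibition (%) versus cell controls and blanks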
* = called active by the depositor; · = not tested or not shown. In the library only some 1% were active in any assay of this set; here they are far more common.

SMILES | Yeast eIF2B | Yeast tox
COc1ccc(S(=O)(=O)N2CCC(C(=O)NCc3ccccn3)CC2)cc1C | 31 | 0
Cc1cccc(Cn2cnc3c(nnn3Cc3ccc(Cl)cc3)c2=O)c1 | 59* | -16
Cc1ccc(-c2cn(S(=O)(=O)c3cccc4nsnc34)nc2N)cc1 | 58* | -1
CCn1c(NCc2cccc(OC)c2OC)nc2ccccc21 | 18 | 5
Cc1ccc(S(=O)(=O)NNc2nc3ccccc3nc2C(F)(F)F)cc1 | 13 | 18
c1ccc(SCc2nc(-c3ccccn3)no2)cc1 | 64* | 18
CC1(C)CC(=O)c2cc(OCC(=O)N3CCOCC3)ccc2O1 | 27 | 4
CN1CCN(c2nc(-c3ccccc3)cc(C(F)(F)F)n2)CC1 | 30 | -12
O=C(NC1CCCCC1)Sc1ccc(Cl)cc1 | 9 | 41*
O=C(Nc1ccccn1)c1cc2ccccc2o1 | 57* | ·
CC(=O)Nc1ccc(C(=O)N2CCN(C(=O)c3ccco3)CC2)cc1 | 13 | -2
CCc1c(C)c(C#N)c2nc3ccccc3n2c1NCc1ccco1 | · | 22
Oc1ccc(Br)cc1-c1cc(-c2ccc(Cl)cc2)n[nH]1 | · | -15
C=CCSc1nnc2c(n1)OC(c1cccnc1)N(C(C)=O)c1ccccc1-2 (stereo unspecified) | 55* | -9
C=CCC(=O)OCC(=O)Nc1ccc(Oc2ccccc2)cc1 | 22 | 0
CCCCc1nc(SCC(=O)Nc2ccc(S(N)(=O)=O)cc2)n[nH]1 | -13 | 10
C=CCn1c(SCC(=O)Nc2sccc2C(N)=O)nc2ccccc2c1=O | 19 | -12
Cn1nnnc1SCC(=O)N1CCc2ccccc2C1 | 11 | 14
CC1(C)CC(=O)c2cc(OCC(=O)NCCCN3CCN(c4ccccc4F)CC3)ccc2O1 | 52* | -17
CCOc1ccccc1NC(=S)NCc1ccco1 | · | 4
CCC(=O)Nc1c2c(nn1-c1ccc(C)cc1C)CSC2 | 52* | 8
COc1ccc(NC(=O)N2CCC(n3nnc4cc(C)ccc43)CC2)cc1 | 29 | 5
C=CCn1c(N)cc(=O)nc1SCC(=O)Nc1ccccc1 | 58* | -11
COc1ccc(-c2cc(-c3ccccc3O)[nH]n2)cc1OC | 17 | 5
CCn1c(SCc2cccc(C)c2)nnc1-c1ccc(C)cc1 | 16 | 4
SMILES | Yeast eIF2B | Yeast tox
CCOc1ccc(-c2[nH]ncc2Oc2ccccc2OC)c(O)c1 | 8 | 32
Cc1ccc(C)c(C(=O)NCc2ccncc2)c1 | 12 | ·
Cc1ccc(-c2nc3cc(C)ccc3o2)cc1 | 15 | 2
CCOC(=O)C(CCCOc1ccc(C(C)CC)cc1)C(=O)OCC (stereo unspecified) | 3 | 4
Cc1cc(NCc2ccc(F)cc2Cl)n2nnnc2n1 | 64* | 16
COc1ccccc1-n1c(SCC(=O)N2CCOCC2)nc(O)c(Cc2ccccc2)c1=O | 13 | 4
Cc1ccc(S(=O)(=O)NCCCOC(=O)Nc2ccncc2)cc1 | 4 | -2
CCCCCC(=O)N(O)C1CC(=O)N(c2ccccc2)C1=O (stereo unspecified) | 47 | 38*
CCS(=O)(=O)N1CCN(C(=O)c2ccccc2)CC1 | 11 | 12
COc1ccc(C(=O)Nc2nnc(-c3ccccc3)o2)cc1OC | 21 | 14
COc1nc(N(C#N)CC(N)=O)nc(N2CCCC2)n1 | 8 | 11
Cc1ccc(Oc2ccc(OCC(=O)OC3CCS(=O)(=O)C3)cc2)cc1 (stereo unspecified) | 6 | ·
COc1cc(C(=O)Nc2sc(C(=O)N3CCOCC3)c(C)c2C#N)cc(OC)c1OC | 16 | -8
CC1Cc2ccccc2N1C(=O)c1cc2c(=O)n3ccccc3nc2n1C (stereo unspecified) | -5 | -2
COC(=O)c1cc2c(=O)n3ccccc3nc2n(C)c1=N | 0 | 32*
CC(C)NC(=O)C(=O)NC1CCCCCC1 | 22 | 34
Cc1cc(Cl)ccc1N=c1ssnc1Cl | 2 | 79*
COc1ccccc1-n1nc(C(=O)Nc2ccc3c(c2)OCO3)c2ccccc2c1=O | 50* | -13
O=C(NCCn1cccc1)c1cccc2ccccc12 | 11 | -4
CCCn1c(SCC(=O)Nc2cccc(C)n2)nnc1-c1ccco1 | -15 | -8
CC(=O)c1cccc(-n2nnnc2SCC(=O)Nc2cccc(NC(=O)c3ccco3)c2)c1 | 61* | 7
O=C(Nc1cccc(Oc2ccc3c(c2)C(=O)NC3=O)c1)c1ccco1 | -6 | 4
c1ccc(-c2csc(N3CCN(c4ccccn4)CC3)n2)cc1 | -7 | 19
CCc1ccc(C(=O)/C=C/c2ccc([N+](=O)[O-])o2)cc1 | · | 66*
Cc1ccc(Cn2nnc3c(=O)n(CC(=O)N4CCCc5ccccc54)cnc32)cc1 | -4 | 9
SMILES | Yeast eIF2B | Yeast tox
CCN1CCCC1CNC(=O)Cn1cccc1C(=O)c1ccccc1 (stereo unspecified) | 19 | 21
COc1ccc(Cl)cc1NC(=O)C(=O)NC1CCCCCC1 | 19 | 12
CCOC(=O)c1c(NC(=O)COC)sc2c1CCCC2 | 65* | 2
Cc1ccc(-c2cc(C(=O)Nc3c(C)n(C)n(-c4ccccc4)c3=O)[nH]n2)c(O)c1 | · | -14
COc1ccc(C)cc1NC(=O)CN1C(=O)c2cccc3cccc1c23 | 0 | -22
CN1CCN(CCC(=O)N2c3ccccc3Sc3ccc(Cl)cc32)CC1 | 20 | -2
O=C(CCN1CCN(C(=O)c2ccco2)CC1)Nc1ccc(F)cc1 | 69* | -14
CCCCNC(=O)OC1CCS(=O)(=O)C1 (stereo unspecified) | 55* | -15
Oc1ccccc1-c1cc(-c2ccc3c(c2)OCCO3)n[nH]1 | 51* | ·
CCOC(=O)Cn1c(=O)c2c(nc3n2CCN3Cc2ccccc2)n(C)c1=O | 53* | 4
Cc1c(NC(=O)CSc2ccccc2C(=O)Nc2cccnc2)c(=O)n(-c2ccccc2)n1C | 25 | 7
O=C(c1cccs1)N1CCCC1 | 5 | 0
COc1cc(C)c(Cl)cc1S(=O)(=O)NCc1ccncc1 | 12 | 14
O=C(c1cc2c(=O)oc3ccccc3c2s1)N1CCN(c2ncccn2)CC1 | 20 | 20
COc1ccc(CCNC(=O)c2ccc(N3CCCC3=O)cc2)cc1OC | 56* | -10
CC1(C)Cc2c(c(=S)nc(-c3ccccc3)n2CCOCCO)CO1 | 51* | -7
C1CN(CC23CC4CC(CC(C4)C2)C3)CCO1 | 30 | 19
COc1ccc(OC)c(NC(=O)Nc2ccc(Cl)cc2)c1 | · | 31
COc1ccc(C(=O)Nn2c(C)nnc2-n2nc(C)cc2C)cc1OC | 56* | 0
COc1ccccc1-c1nnc2sc(COc3ccc(Cl)cc3)nn12 | 63* | 2
COc1ccc(C(=O)OCCN2CCOCC2)cc1 | 25 | ·
CCOC(=O)Cn1c(=O)c2c(nc3n2CCN3c2ccc(C)cc2)n(C)c1=O | -22 | 10
